Reference: ChEMBL document CHEMBL1142564, “Lanostane triterpenoids and triterpene glycosides from the fruit body of Fomitopsis pinicola and their inhibitory activity against COX-1 and COX-2” (J Nat Prod, 2005)

Experiments:
[1] = target: T1, Prostaglandin G/H synthase 1 (Ovis aries) (UniProt P05979); assay: Inhibition of COX1 from ram seminal vesicles at 10 ug/ml by liquid scintillation counter
T1 sequence (whole entry): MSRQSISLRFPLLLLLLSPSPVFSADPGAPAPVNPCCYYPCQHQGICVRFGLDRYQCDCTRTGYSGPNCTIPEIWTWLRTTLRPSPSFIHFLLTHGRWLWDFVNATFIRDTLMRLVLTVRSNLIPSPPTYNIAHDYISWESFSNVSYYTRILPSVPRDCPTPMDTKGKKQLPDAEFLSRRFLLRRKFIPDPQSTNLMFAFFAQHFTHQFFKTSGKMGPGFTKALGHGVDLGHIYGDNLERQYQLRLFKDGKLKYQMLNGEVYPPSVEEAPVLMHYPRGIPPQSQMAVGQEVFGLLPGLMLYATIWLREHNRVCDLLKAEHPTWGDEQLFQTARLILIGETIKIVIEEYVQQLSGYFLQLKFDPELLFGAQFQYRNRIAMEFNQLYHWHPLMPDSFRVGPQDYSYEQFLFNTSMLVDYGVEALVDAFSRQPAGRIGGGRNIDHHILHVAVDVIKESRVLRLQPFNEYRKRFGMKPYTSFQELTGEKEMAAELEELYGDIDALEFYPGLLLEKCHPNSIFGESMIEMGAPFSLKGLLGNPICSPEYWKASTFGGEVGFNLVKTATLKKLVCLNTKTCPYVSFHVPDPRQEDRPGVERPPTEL

[2] = Inhibition of sheep placental COX2 by liquid scintillation counter
[3] = target: Prostaglandin G/H synthase 2 (Ovis aries, UniProt P79208); assay: Inhibition of sheep placental COX2 by liquid scintillation counter
Prostaglandin G/H synthase 2, sequence (P79208 whole entry, looked up): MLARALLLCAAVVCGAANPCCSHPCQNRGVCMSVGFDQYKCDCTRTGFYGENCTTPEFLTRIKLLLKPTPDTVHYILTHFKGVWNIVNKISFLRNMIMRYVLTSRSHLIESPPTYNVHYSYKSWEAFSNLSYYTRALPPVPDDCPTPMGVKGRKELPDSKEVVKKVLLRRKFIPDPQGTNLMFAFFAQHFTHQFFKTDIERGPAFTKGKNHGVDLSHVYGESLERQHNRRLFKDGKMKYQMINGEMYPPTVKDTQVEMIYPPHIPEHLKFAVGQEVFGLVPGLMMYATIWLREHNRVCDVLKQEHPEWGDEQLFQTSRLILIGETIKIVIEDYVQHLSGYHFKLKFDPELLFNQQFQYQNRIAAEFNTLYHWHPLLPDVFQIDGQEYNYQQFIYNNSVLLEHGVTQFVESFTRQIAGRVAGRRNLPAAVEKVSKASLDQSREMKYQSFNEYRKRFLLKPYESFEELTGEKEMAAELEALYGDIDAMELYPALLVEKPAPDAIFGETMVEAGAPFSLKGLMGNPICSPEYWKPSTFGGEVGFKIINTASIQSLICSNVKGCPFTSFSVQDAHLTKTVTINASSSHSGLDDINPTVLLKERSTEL
Outline: (§1)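 Enzymes used were ram seminal vesicle COX-1 and sheep placenta COX-2 (70% pure), 2 units each, in 0.1 M Tris-HCl pH 7.5 with 1 mM hematin and 2 mM phenol. Sample was preincubated 2 min at 37 °C, then 51.4 µM [1-14C]arachidonic acid was added for 2 min at 37 °C. Extraction used hexane-EtOAc (2:1); PGE2 was measured by radioimmunoassay with scintillation counting. IC50 came from duplicate four-point titration.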

[4] = target: T2, Prostaglandin G/H synthase 1 (Ovis aries, UniProt P05979); assay: Inhibition of COX1 from ram seminal vesicles by liquid scintillation counter
T2 sequence (P05979 whole entry): T1 sequence (whole entry)
Outline: as §1

[5] = system: Prostaglandin G/H synthase 2 (Ovis aries); assay: Inhibition of sheep placental COX2 at 10 ug/ml by liquid scintillation counter

An inhibition [1] of 21.7% and an INH [2] of 1.85 ×10⁻⁵ M were found for C=C(CC[C@@H](C(=O)O[C@@H]1OC[C@@H](O)[C@H](O)[C@H]1O)[C@H]1CC[C@@]2(C)C3=C(CC[C@]12C)[C@@]1(C)CC[C@@H](OC(C)=O)C(C)(C)[C@@H]1CC3)C(C)C in this work.
An inhibition [1] of 18.1% and an IC50 [3] of 1.15 µM were found for CC(C)(O)[C@@H](O)CC[C@@H](C(=O)O)[C@H]1CC[C@@]2(C)C3=C(CC[C@]12C)[C@@]1(C)CCC(=O)C(C)(C)[C@@H]1CC3 [FOMITOPINIC ACID A] in this work.
An IC50 [4] of 1910 µM and an IC50 [3] of 5110 µM were found for CC(C)=CCC[C@@H](C(=O)O[C@@H]1OC[C@@H](O)[C@H](O)[C@H]1O)[C@H]1CC[C@@]2(C)C3=C(CC[C@]12C)[C@@]1(C)CCC(=O)C(C)(C)[C@@H]1CC3 [FOMITOSIDE C] in this work.
An IC50 [4] of 3330 µM and an IC50 [3] of 2390 µM were found for C=C(CC[C@@H](C(=O)O[C@@H]1OC[C@@H](O)[C@H](O)[C@H]1O)[C@H]1CC[C@@]2(C)C3=C(CC[C@]12C)[C@@]1(C)CCC(=O)C(C)(C)[C@@H]1CC3)C(C)C [FOMITOSIDE D] in this work.
An inhibition [1] of 57.2% and an IC50 [3] of 0.15 µM were found for CC(=O)O[C@@H]1CC[C@]2(C)C3=C(CC[C@H]2C1(C)C)[C@]1(C)CC[C@H]([C@@H](C/C=C/C(C)(C)O)C(=O)O[C@@H]2OC[C@@H](O)[C@H](O)[C@H]2O)[C@@]1(C)CC3 [FOMITOSIDE E] in this work.
An inhibition [1] of 27.5% and an IC50 [3] of 1.13 µM were found for CC(=O)O[C@@H]1CC[C@]2(C)C3=C(CC[C@H]2C1(C)C)[C@]1(C)CC[C@H]([C@@H](CCC=C(C)C)C(=O)O[C@@H]2OC[C@@H](O)[C@H](O)[C@H]2O)[C@@]1(C)CC3 [FOMITOSIDE F] in this work.
An inhibition [5] of 70.1% and an IC50 [4] of 73.9 µM were found for COC(=O)CC(C)(O)CC(=O)O[C@@H]1CC[C@]2(C)C3=C(CC[C@H]2C1(C)C)[C@]1(C)CC[C@H]([C@@H](CCC=C(C)C)C(=O)O[C@@H]2OC[C@@H](O)[C@H](O)[C@H]2O)[C@@]1(C)CC3 (some centres undefined) [FOMITOSIDE H] in this work.
